Bioassay records (PubChem)
Sampled rows, rich in hits. Any-hit rate of the full collection: about 1.8%.
SUMO1 PPI mod: SUMO1-SIM interaction modulation. P63165. 360,000 compounds, 0.33% hits. AID 602429. SUMO1 binding to a labelled peptide, TR-FRET, 1 h. inhibition, % at 20 µM; in the data active = inhibition above about 37%
STEP inh: STEP (human) phosphatase inhibition | AID 588621 | P54829 | inhibition, % at 20 µM | recombinant STEP, OMFP fluorogenic substrate, fluorescence | 360,000 compounds, 0.25% hits;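 active = inhibition at 20 µM, scaled per plate between control wells, above about 37%, limit read from the data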;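 note: 0% = DMSO with enzyme and substrate and 100% = substrate only without enzyme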
Target sequence (P54829 whole entry, looked up): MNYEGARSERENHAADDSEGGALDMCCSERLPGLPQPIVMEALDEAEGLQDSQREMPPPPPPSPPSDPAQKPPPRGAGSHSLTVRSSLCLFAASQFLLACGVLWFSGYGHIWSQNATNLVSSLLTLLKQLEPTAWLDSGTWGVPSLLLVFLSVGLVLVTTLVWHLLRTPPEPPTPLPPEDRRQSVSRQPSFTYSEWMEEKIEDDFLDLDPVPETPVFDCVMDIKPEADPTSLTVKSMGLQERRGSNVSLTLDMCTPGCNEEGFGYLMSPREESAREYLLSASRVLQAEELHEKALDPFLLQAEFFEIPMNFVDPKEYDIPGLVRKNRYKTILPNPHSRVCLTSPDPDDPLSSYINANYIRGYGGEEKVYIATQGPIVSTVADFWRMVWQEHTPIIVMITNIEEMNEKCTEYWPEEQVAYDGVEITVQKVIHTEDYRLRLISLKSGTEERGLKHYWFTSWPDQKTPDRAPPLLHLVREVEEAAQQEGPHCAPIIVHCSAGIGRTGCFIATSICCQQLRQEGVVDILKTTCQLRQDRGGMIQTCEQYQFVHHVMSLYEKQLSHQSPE
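Measure: Control-normalized % inhibition with plate pattern correction | Test system: STEP phosphatase, cell-free reaction | Medium: pH 6.0 Bis-Tris with DTT and Tween 20 | Technique: Fluorescence, 480/540 nm | Times: Reaction 20 min, ambient temperature | Doses: Single compound dose of 20 µM, 1% DMSO final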
LMPTP inh: LMPTP (human) inhibition. P24666. recombinant LMPTP-A, OMFP fluorogenic substrate, fluorescence intensity. inhibition, % at 20 µM. 360,000 compounds, 0.22% hits;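 active = compounds that cut the enzyme signal by at least half of the control window in the single-dose screen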;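 note: plate controls were DMSO wells with enzyme plus substrate for no effect and substrate without enzyme for full effect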
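Test system – LMPTP-A enzyme · Amount – LMPTP-A at 0.625 nM final in the reaction · Buffer or medium – Bis-Tris pH 6.0, DTT, detergent · Reagent – OMFP 400 µM · Doses – single 20 µM dose · Schedule – reaction 50 min, room temperature, dark · Detection – fluorescence intensity of OMFP turnover product · Evaluation – percent inhibition versus substrate-only and uninhibited controls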
HKDC1 inh: inhibitors of human hexokinase HKDC1 | recombinant HKDC1, G6PDH/diaphorase resazurin coupled fluorescence | inhibition, % at 20 µM | 340,000 compounds, 0.16% hits;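 active = inhibition above about 35% when tested at 20 µM, limit read from the data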;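 note: plate controls were DMSO wells with enzyme for no effect and DMSO wells lacking enzyme for full effect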
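Test system: Recombinant HKDC1 (HK5) hexokinase enzyme, produced in-house | Input: HKDC1 at 5 µg/mL | Buffer or medium: Tris pH 8.0 buffer with MgCl2, Tween-20, BSA, BME | Schedule: 90 min reaction incubation at room temperature, dark | Technique: Resazurin-to-resorufin fluorescence via G6PDH and diaphorase coupling, 525/613 nm | Controls: DMSO wells with and without enzyme mix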
Scp-1 inhibitor: Scp-1 (human) phosphatase inhibition; Q9GZU7; Recombinant Scp1, phosphopeptide, malachite green phosphate absorbance; inhibition, % at 20 µM; 340,000 compounds, 0.88% hits; AID 493091;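 active = inhibition above about 50% at 20 µM, limit read from the data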;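 note: plate controls were DMSO wells with enzyme for no effect and wells lacking enzyme for full effect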
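System: truncated SCP-1 phosphatase (76-261aa); medium: Tris acetate buffer pH 5.5 with MgCl2 and Tween-20; incubation: 45 min room-temperature reaction, 5 min colour, 30 min stabiliser; compound: single 20 µM dose, 1% DMSO; reagent: Phosphorylated 17-residue peptide substrate; read-out: % inhibition at 20 µM; technique: colorimetric free-phosphate detection, absorbance 630 nm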
DNMT1 inh: inhibitors of human DNMT1 | P26358 | 360,000 compounds, 0.83% hits | DNMT1 molecular beacon, Hinp1I cleavage, fluorescence | inhibition (reported as % activation of signal), % at 10 µM; in the data active = inhibition above about 50%
* = called active by the depositor; · = no result given.

SMILES	SUMO1 PPI mod	STEP inh	LMPTP inh	HKDC1 inh	Scp-1 inhibitor	DNMT1 inh
Cn1cc(Cc2ccc(C(=O)N3CCN(Cc4ccccc4)CC3)cn2)c2ccccc21	-2	12	1	·	·	-7
CC(C)c1cc(C(=O)OCC(=O)NC2CCS(=O)(=O)C2)c(O)c(C(C)C)c1 (centres undefined)	-3	0	-1	·	·	4
Cc1ccc(C)c(C(=O)CN2Cc3ccccc3C2=O)c1	46*	0	0	-3	-9	0
CCn1cc(C(=O)NCc2ccc3c(c2)OCO3)c(=O)c2cc(F)c(N3CCN(C(=O)c4ccco4)CC3)cc21	8	5	53*	4	9	-16
CC(C)[C@H]1CN=C2N(C[C@H](C)NC(=O)CCC3CCCCC3)[C@H](Cc3ccc(O)cc3)CN21	53*	23	13	1	10	-1
COc1ccc(CCn2c(NN)nc3c2c(=O)[nH]c(=O)n3C)cc1	-10	28	7	3	20	75*
CCOc1ccc(C(=O)COC(=O)Cc2n[nH]c(=O)c3ccccc23)cc1	48*	1	0	-5	-9	-2
CCC(C)CNC(=O)c1[nH]c(C(F)(F)F)nc1-c1ccccc1 (centres undefined)	4	-1	1	·	·	0
Cc1ccc(CN2CCN(C(=O)CC(C)C)CC2)cc1	3	-4	-3	-7	-2	4
COc1ccccc1N1CCN(S(=O)(=O)c2ccc3c(c2)NC(=O)C(C)S3)CC1 (centres undefined)	0	2	2	11	-6	-2
CSc1ncccc1C(=O)N1CCC(C)(C(=O)O)C1 (centres undefined)	0	-3	-1	·	·	0
COc1cc(CCNC2=CC(=O)c3ncccc3C2=O)ccc1O	-14	3	4	-17	-5	-2
O=C(COC(=O)Cc1ccc(F)cc1)Nc1ccc2[nH]c(=O)[nH]c2c1	74*	0	0	12	-4	-2
COC(=O)[C@]12CCCCC=C1N(Cc1ccccc1)C(=O)[C@H](CC(=O)NCC13CC4CC(CC(C4)C1)C3)C2	3	·	4	·	·	·
Cc1ccc(S(=O)(=O)N[C@@H](C)CO)cc1	2	·	-1	·	·	·
CN(C)c1ccc(C=c2c3ccccc3n3c2cc(-c2ccc(Cl)cc2)[n+]3C)cc1	-112	4	52*	18	7	35
O=[N+]([O-])c1cc(/C=N/Nc2nc3ccccc3[nH]2)c(O)cc1O	·	·	·	-22	56*	·
O=C(Nc1ccc(Br)cc1)c1ccc2ncsc2c1	-12	-2	1	7	2	-5
O=C(OCC(=O)N1CCCC1)c1cccc(Br)c1	67*	-2	-2	-4	2	3
Cc1ccc(S(=O)(=O)Nc2ccc3c(c2)C(=O)N([C@@H](C)CO)C[C@@H](C)[C@@H](CN(C)S(=O)(=O)c2ccccc2)OCCCC[C@H](C)O3)cc1	43*	5	2	·	·	-13
Cc1c2ccncc2cc2c1[nH]c1ccccc12	-20	3	55*	3	-8	30
CC1=C(C#N)C(=O)NC(=O)/C1=C\c1ccc(-c2cc(C)c(C)cc2[N+](=O)[O-])o1	18	5	3	23	78*	13
CCc1ccc(N2CC(C)Cn3c2nc2c3c(=O)[nH]c(=O)n2C)cc1 (centres undefined)	1	2	-1	4	1	-2
CC(=O)Nc1ccc(S(=O)(=O)NCc2ccc3c(c2)cc(C)n3C)cc1	-25	-2	27	7	-12	-16
O=C(Nc1cccc(-c2cn3ccccc3n2)c1)c1cc2ccccc2oc1=O	-6	81*	75*	19	3	43
SMILES	SUMO1 PPI mod	STEP inh	LMPTP inh	HKDC1 inh	Scp-1 inhibitor	DNMT1 inh
CN(C)c1ccc(C=Cc2nccc3ccccc23)cc1	-63	-91	2	·	·	69*
CCCCCCc1cc2cc(-c3nnc(-c4ccccc4O)o3)c(=O)oc2cc1O	8	-1	1	-1	-8	87*
CCOC(=O)c1sc2nc(CSc3ccccc3Cl)[nH]c(=O)c2c1C	-1	0	-2	-4	-5	4
CCN1C(=S)N[C@@H](c2cccs2)C(C(=O)OC)=C1C	3	2	-1	-3	-6	10
Cc1nc(-c2ccccc2)sc1-c1nc(-c2ccncc2)ncc1S(=O)(=O)c1ccccc1	47*	0	6	3	12	-4
CCCCOCCCNC(=O)C[C@@H]1C[C@@]2(C(=O)OC)CCCCC=C2N(CCc2ccc(OC)c(OC)c2)C1=O	1	·	0	·	·	·
Cc1ccc(-c2nc(N)s[n+]2-c2ccccc2)cc1	3	0	1	-6	88*	1
CCC(COC)Oc1cc(NCc2ccccc2)c2ncn(C(C)C)c2c1 (centres undefined)	-1	-1	3	21	-5	54*
S=C(NCCCN1CCOCC1)Nc1ccc(Nc2ccccc2)cc1	-1	13	-7	5	-5	-3
CCOC(=O)C1=C(C)N=c2s/c(=C\c3ccc(C(=O)O)cc3)c(=O)n2C1c1ccc(F)cc1 (centres undefined)	-18	11	1	4	7	1
O=C(c1ccc(CS(=O)Cc2ccc(Cl)cc2)o1)N1CCN(C2CCCCC2)CC1 (centres undefined)	2	11	-2	·	·	-2
COc1ccc(S(=O)(=O)NCc2cccnc2)cc1NC(=O)c1ccccc1C	21	6	46	0	50	53*
FC(F)(F)C1=Nc2cccc3cccc(c23)N1	117*	18	87*	30	-1	108*
COc1ccc(C(=O)c2[nH]c(N)c(C(=O)NCCc3c[nH]c4ccccc34)c2-c2ccccc2Br)cc1	1	·	3	·	·	·
O=C(CCc1ccccc1)Nc1ccc(N2CCCCC2)cc1	-2	2	-1	4	-5	-8
COc1ccc(-c2csc(/C(C#N)=C\c3ccc(O)c([N+](=O)[O-])c3)n2)cc1OC	38*	3	1	17	32	-9
CSc1ncnc2c1ncn2CCCN1CCN(c2ccccn2)CC1	3	-2	-2	·	·	10
C#CCn1c(=NC(=O)CN2C(=O)CCC2=O)sc2cccc(OC)c21	3	8	-1	-1	-3	19
O=C1Nc2ccc(Br)cc2/C1=N\N=C\C1=C(N2CCOCC2)C(=C/c2ccccc2)/CC1	-18	8	3	13	64*	-20
O=C1/C(=C/C=C/c2ccco2)SC(=S)N1NS(=O)(=O)c1ccccc1	112*	43*	62*	29	82*	87*
